Results: article PMC6585766 (Clinical Pharmacology in Drug Development, 2018)
“Also recorded” adds a separate entry of the source. Read-outs that look alike come from different tables or passages of the source.

What was measured:
[1] = administered during the period of organogenesis; no reference given; cited from earlier work
Safety assessment = format: in vivo, human; conditions: single oral 4-mg dose
In short: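 Open-label, multicentre study in male subjects (healthy, mild, moderate or severe hepatic impairment) given a single oral 4-mg dose. Adverse events were recorded from consent through a follow-up telephone call 7 ± 1 days after dosing, plus any reported within 28 days. Physical exams, vital signs, 12-lead ECGs and clinical laboratory tests were also done. TEAEs were tabulated by system organ class and preferred term, each subject counted once per event.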

[2] = fed vs fasted; ref data on file; cited from earlier work
[3] = cited from earlier work
[4] = human, cited from earlier work
[5] = format: in vivo, human; conditions: for AUC / AUC(0-inf) / Cmax / half-life / Tmax: human, plasma, po, 4 mg; for AUC / AUC(0-inf) / Cmax / Tmax / CL/F / AUC0‐t, Ratio (%) of Geometric Mean (Impaired vs Healthy) / AUC, Ratio (%) of Geometric Mean (Impaired vs Healthy) / Cmax, Ratio (%) of Geometric Mean (Impaired vs Healthy) / tmax, Median Difference (Impaired– Healthy): single oral 4-mg dose; for AUC(0-inf): AUC (time 0 extrapolated to infinity); for half-life: t1/2, single oral 4-mg dose; for AUC0‐t, Ratio (%) of Geometric Mean (Impaired vs Healthy) / AUC, Ratio (%) of Geometric Mean (Impaired vs Healthy) / Cmax, Ratio (%) of Geometric Mean (Impaired vs Healthy): ANOVA; for tmax, Median Difference (Impaired– Healthy): nonparametric method
In short: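 Male subjects (8 per group: healthy, mild, moderate, severe hepatic impairment) received a single oral 4-mg dose. Water was withheld from 60 min pre-dose to 2 h post-dose, food until at least 4 h post-dose, and CYP1A2/CYP3A modulators from 14 days prior. Plasma was sampled pre-dose to 48 h and assayed by validated LC-MS/MS. Noncompartmental parameters used actual sampling times. ANOVA (group as fixed effect) gave geometric mean ratios with 90% CI versus matched healthy subjects.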

[6] = patients with relapsed and refractory multiple myeloma; cited from earlier work
[7] = heavy smokers (approximately 25 cigarettes per day); ref data on file; cited from earlier work
[8] = severe hepatic impairment group, 1 subject
[9] = group 1 healthy subjects, n = 8, arithmetic mean (SD)
[10] = group 2 severe hepatic impairment, n = 8, arithmetic mean (SD)
[11] = group 3 moderate hepatic impairment, n = 8, arithmetic mean (SD)
[12] = group 4 mild hepatic impairment, n = 8, arithmetic mean (SD)

SMILES: Nc1cccc2c1C(=O)N(C1CCC(=O)NC1=O)C2=O (centres unmarked) [Pomalidomide]
- teratogenicity [1]: teratogenic
- total number of TEAEs (Safety assessment; all 32 subjects): 8
- clinically significant clinical laboratory, vital sign, or ECG results (Safety assessment; all subjects): No subject had a clinical laboratory, vital sign, or ECG result that was considered clinically significant or reported as a TEAE
- deaths, SAEs, TEAEs leading to discontinuation (Safety assessment; all subjects): No deaths, SAEs, or TEAEs leading to discontinuation were reported; also recorded: No deaths or other SAEs were reported and no subjects were discontinued; also recorded: no deaths and no subject discontinued due to a TEAE
- severity of TEAEs (Safety assessment; all subjects): All TEAEs were mild in severity except for 1 subject in the moderate hepatic impairment group with the moderate TEAE of bronchitis
- TEAEs reported (Safety assessment; healthy subjects): No TEAEs
- safety and tolerability (Safety assessment; healthy subjects and subjects with severe, moderate, or mild hepatic impairment): safe and well tolerated
- subjects reporting at least 1 TEAE related to pomalidomide (Safety assessment; mild hepatic impairment group, 2 subjects): 25.0%
- subjects reporting TEAEs (Safety assessment; mild hepatic impairment group, 4 subjects): 50.0%
- subjects reporting TEAEs (Safety assessment; moderate hepatic impairment group, 1 subject): 12.5%
- subjects reporting at least 1 TEAE related to pomalidomide (Safety assessment; overall, 3 subjects (diarrhea, nausea, headache, flushing)): 9.4%
- subjects reporting TEAEs (Safety assessment; overall, 6 of 32 subjects): 18.8%
- subjects reporting TEAEs (Safety assessment; [8]): 12.5%
- subjects reporting at least 1 TEAE related to pomalidomide (Safety assessment; [8]): 12.5%
- decrease of AUC by food [2]: 8%
- effect on exposure of pomalidomide ([3]; co‐administration of a strong CYP1A2 inhibitor in the presence of a strong CYP3A inhibitor): approximately doubled
- effect on exposure to pomalidomide ([3]; co‐administration of a strong CYP3A inhibitor or inducer or a P‐glycoprotein inhibitor): no clinically relevant effect
- clearance pathway: CYP–mediated hydroxylation with subsequent glucuronidation [4]: 43 % of the dose
- unchanged pomalidomide in urine [4]: 2.2 % of the dose
- total [14C]‐radioactivity recovered in feces ([4]; oral): 15.5%
- total [14C]‐radioactivity recovered in urine ([4]; oral): 72.8%
- recovery of total [14C]‐radioactivity ([4]; oral, urine plus feces): approximately 88 % of the administered dose
- unchanged pomalidomide in feces ([4]; samples collected during the 96‐hour postdose period): 7.7 % of the dose
- clearance pathway: excretion of unchanged drug ([4]; share of the dose): 10%
- clearance pathway: glutarimide ring hydrolysis ([4]; share of the dose): 25%
- AUC ([5]; AUC0‐t, Geometric Mean, healthy, N = 8): 481 ng·h/mL
- AUC ([5]; AUC0‐t, Geometric Mean, mild hepatic impairment, N = 8): 693 ng·h/mL
- AUC ([5]; AUC0‐t, Geometric Mean, moderate hepatic impairment, N = 8): 725 ng·h/mL
- AUC ([5]; AUC0‐t, Geometric Mean, severe hepatic impairment, N = 8): 762 ng·h/mL
- AUC ([5]; AUC0‐t, group 1 healthy subjects, n = 8, arithmetic mean (SD)): 493 ng·h/mL
- AUC ([5]; AUC0‐t, group 2 severe hepatic impairment, n = 8, arithmetic mean (SD)): 822 ng·h/mL
- AUC ([5]; AUC0‐t, group 3 moderate hepatic impairment, n = 8, arithmetic mean (SD)): 764 ng·h/mL
- AUC ([5]; AUC0‐t, group 4 mild hepatic impairment, n = 8, arithmetic mean (SD)): 728 ng·h/mL
- AUC(0-inf) [5, 9]: 498 ng·h/mL
- AUC(0-inf) [5, 10]: 908 ng·h/mL
- AUC(0-inf) [5, 11]: 810 ng·h/mL
- AUC(0-inf) [5, 12]: 787 ng·h/mL
- AUC ([5]; AUC, Geometric Mean, healthy, N = 8): 486 ng·h/mL
- AUC ([5]; AUC, Geometric Mean, mild hepatic impairment, N = 8): 734 ng·h/mL
- AUC ([5]; AUC, Geometric Mean, moderate hepatic impairment, N = 8): 764 ng·h/mL
- AUC ([5]; AUC, Geometric Mean, severe hepatic impairment, N = 8): 833 ng·h/mL
- Cmax ([5]; Geometric Mean, healthy, N = 8): 59.2 ng/mL
- Cmax ([5]; Geometric Mean, mild hepatic impairment, N = 8): 55.8 ng/mL
- Cmax ([5]; Geometric Mean, moderate hepatic impairment, N = 8): 56.2 ng/mL
- Cmax ([5]; Geometric Mean, severe hepatic impairment, N = 8): 44.9 ng/mL
- Cmax [5, 10]: 49.1 ng/mL
- Cmax [5, 12]: 56.2 ng/mL
- half-life [5, 10]: 762 min
- half-life [5, 11]: 606 min
- half-life [5, 12]: 618 min
- Tmax ([5]; Geometric Mean, healthy, N = 8, Table 4): 1.5 h
- Tmax ([5]; Geometric Mean, mild hepatic impairment, N = 8, Table 4): 2.25 h
- Tmax ([5]; Geometric Mean, moderate hepatic impairment, N = 8, Table 4): 2.38 h
- Tmax ([5]; Geometric Mean, severe hepatic impairment, N = 8, Table 4): 2.5 h
- Tmax ([5]; group 1 healthy subjects, n = 8, median (min, max)): 1.5 h
- Tmax ([5]; group 2 severe hepatic impairment, n = 8, median (min, max)): 2.5 h
- Tmax ([5]; group 3 moderate hepatic impairment, n = 8, median (min, max)): 2.25 h
- Tmax ([5]; group 4 mild hepatic impairment, n = 8, median (min, max)): 2 h
- increase of pomalidomide exposure ([5]; mild hepatic impairment vs healthy): approximately 50%
- increase of pomalidomide exposure ([5]; moderate hepatic impairment vs healthy): approximately 60%
- increase of pomalidomide exposure ([5]; severe hepatic impairment vs healthy): approximately 70%
- CL/F [5, 9]: 8.4 (1.9) L/h
- CL/F [5, 10]: 5.4 (3.3) L/h
- CL/F [5, 11]: 5.6 (2.6) L/h
- CL/F [5, 12]: 5.8 (2.2) L/h
- AUC0‐t, Ratio (%) of Geometric Mean (Impaired vs Healthy) ([5]; mild vs healthy): 143.9%
- AUC, Ratio (%) of Geometric Mean (Impaired vs Healthy) ([5]; mild vs healthy): 151.2%
- Cmax, Ratio (%) of Geometric Mean (Impaired vs Healthy) ([5]; mild vs healthy): 94.2%
- tmax, Median Difference (Impaired– Healthy) ([5]; mild vs healthy): 1.0 h
- AUC0‐t, Ratio (%) of Geometric Mean (Impaired vs Healthy) ([5]; moderate vs healthy): 150.6%
- AUC, Ratio (%) of Geometric Mean (Impaired vs Healthy) ([5]; moderate vs healthy): 157.5%
- Cmax, Ratio (%) of Geometric Mean (Impaired vs Healthy) ([5]; moderate vs healthy): 94.8%
- tmax, Median Difference (Impaired– Healthy) ([5]; moderate vs healthy): 1.0 h
- AUC0‐t, Ratio (%) of Geometric Mean (Impaired vs Healthy) ([5]; severe vs healthy): 158.4%
- AUC, Ratio (%) of Geometric Mean (Impaired vs Healthy) ([5]; severe vs healthy): 171.5%
- Cmax, Ratio (%) of Geometric Mean (Impaired vs Healthy) ([5]; severe vs healthy): 75.8%
- tmax, Median Difference (Impaired– Healthy) ([5]; severe vs healthy): 0.75 h
- nonrenal routes as share of pomalidomide total body clearance [6]: approximately 70%
- AUC lower in heavy smokers than in nonsmokers [7]: 30%
- Cmax higher in heavy smokers than in nonsmokers [7]: 14.4%
